According to ChEMBL document CHEMBL1136009, “Novel p53 inactivators with neuroprotective action: syntheses and pharmacological evaluation of 2-imino-2,3,4,5,6,7-hexahydrobenzothiazole and 2-imino-2,3,4,5,6,7-hexahydrobenzoxazole derivatives” (J Med Chem, 2002):

Assays:
PC-12 [1] = experiment: Effective concentration to induce 50 % protection of rat PC12 cells from camptothecin-induced cell death; assay type: functional, cell-based
Summary of the method: (§1)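 PC12 cells grown in RPMI1640 with 10% horse serum and 5% fetal calf serum to 70–80% confluence, seeded at 2.2×10^4 cells/mL, grown 12 h. Pretreated 6 h with compound (100–400 nM, 0.4% DMSO final), then camptothecin 40 μM for 24 h. Live cells read by BCECF AM (5 μM, 45 min) fluorescence, ex 490/em 535 nm. EC25/EC50 from logit plot versus log concentration, n = 3.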

PC-12 [2] = experiment: Effective concentration to induce 25 % protection of rat PC12 cells from camptothecin-induced cell death; assay type: functional; summary of the method: as §1
[3] = Neuronal survival of cells in response to compound (100 nM) addition to camptothecin (5 uM) to hippocampal neurons; assay type: functional, Rattus norvegicus, Hippocampus
Summary of the method: (§2)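 Primary hippocampal cultures from embryonic day 18 Sprague–Dawley rats, used at 9–10 days in Neurobasal/B-27 medium. Compound added 1 h before the DNA-damaging agent (camptothecin or etoposide); the agents were made as 500× DMSO stocks. Viable neurons (intact neurites, smooth round soma) were counted in premarked fields before treatment and 24 h after. Results are given as percent survival, mean ± SD.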

[4] = Neuroprotective action against glutamate (20 uM) induced cell death in hippocampal neurons; assay type: functional, Rattus norvegicus, Hippocampus
Summary of the method: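 E18 Sprague–Dawley rat hippocampal cultures (9–10 days old) were pretreated with compound (0.04 μM) 1 h before glutamate in Locke's medium; glutamate came from a fresh 200× saline stock. Viable neurons in premarked fields were counted before treatment and 24 h after insult onset, judged by neurite and soma morphology. Results are given as percent survival, mean ± SD.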

[5] = Neuronal survival of cells in response to compound (100 nM) addition to etoposide (2.5 uM) to hippocampal neurons; assay type: functional, Rattus norvegicus, Hippocampus; summary of the method: as §2
[6] = Neuronal survival of cells in response to compound (100 nM) addition to etoposide (2.5 uM) to rat hippocampal neurons; assay type: functional, Hippocampus; summary of the method: as §2
[7] = Neuronal survival of cells in response to compound (100 nM) addition to camptothecin (5 uM) to rat hippocampal neurons; assay type: functional, Hippocampus; summary of the method: as §2

Compound | EC50 (PC-12 [1]) [nM] | EC25 (PC-12 [2]) [nM] | Survival [3] [%] | Survival [4] [%] | Survival [5] [%] | Survival [6] [%] | Survival [7] [%]
Nc1nc2c(s1)CCCC2 | 8750 | 855 |  |  |  |  | 
CCOC(=O)Cn1c2c(sc1=N)CCCC2 | 595 | 230 |  |  |  |  | 
N=c1sc2c(n1CC(=O)c1ccc(Cl)cc1)CCCC2 | 190 | 120 |  |  |  |  | 
COc1ccc(C(=O)Cn2c3c(sc2=N)CCCC3)cc1 | 180 | 150 |  |  |  |  | 
COc1cccc(C(=O)Cn2c3c(sc2=N)CCCC3)c1 | 420 | 340 |  |  |  |  | 
CCC(=O)Cn1c2c(oc1=N)CCCC2 | 145 |  |  |  |  |  | 
COc1ccccc1C(=O)Cn1c2c(sc1=N)CCCC2 | 350 | 250 |  |  |  |  | 
Br.CCC(=O)Cn1c2c(sc1=N)CCCC2 | 570 | 410 | 65 | 43 | 71 |  | 
Cc1ccc(C(=O)Cn2c3c(oc2=N)CCCC3)cc1 | 70 | 35 |  |  |  |  | 
N=c1sc2c(n1CC(=O)c1ccc(-c3ccccc3)cc1)CCCC2 | 770 | 340 |  |  |  |  | 
N=c1sc2c(n1CC(=O)c1ccc(F)cc1)CCCC2 | 380 | 300 |  |  |  |  | 
Br.Cc1ccc(C(=O)Cn2c3c(sc2=N)CC(C)CC3)cc1 (configuration not stated) | 305 | 100 |  |  |  | 60 | 29
N=c1sc2c(n1CC(=O)c1ccc([N+](=O)[O-])cc1)CCCC2 | 410 | 230 |  |  |  |  | 
Br.N=c1sc2c(n1Cc1ccccc1)CCCC2 | 740 | 415 | 61 | 43 | 78 |  | 
N=c1sc2c(n1CC(=O)c1ccccc1)CCCC2 | 170 | 80 |  |  |  |  | 
